In data set [1] the target is GABA-A receptor; anion channel. Description: In vitro binding affinity against benzodiazepine receptor using [3H]diazepam as radioligand. In kind it is protein-complex assay.
In data set [2] the test system is Mus musculus. The data set is described as follows: Anticonvulsant activity against prevention of tonic extensor seizures in 50% mice in the presence of bicuculline (ip administration). In kind it is functional. The gist of the method: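 Male CD1 mice, 10 per dose, given test compound ip in 0.5% methocel (10 mL/kg). Bicuculline, 2 mg/kg sc in aqueous solution, given 30 min later, following the metrazol protocol. ED50 is the dose preventing tonic extensor seizures in 50% of mice, obtained by Finney probit analysis with 95% confidence limits.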

The test system of data set [3] is Mus musculus. Description: Anticonvulsant activity against prevention of tonic extensor seizures in 50% mice in the presence of metrazole (ip administration). In kind it is functional.
The nature of data set [4]: Lethal dose analysed when administered intraperitoneally. In kind it is toxicity, organism-based. Conditions: mouse, in vivo, ip. The gist of the method: (§1)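 Acute toxicity was tested in male CD1 mice in groups of three per dose. Compounds were dispersed in 0.5% methocel and given ip at 10 mL/kg.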
In another data set the test system is Rattus norvegicus. The data set is described as follows: In vivo minimal effective dose for anticonflict activity by intraperitoneal administration in rats by the Vogel conflict procedure. Conditions: ip, read-out: MED. In kind it is functional. The method in brief: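 Male Wistar rats deprived of food 24 h and water 48 h; 10 per dose given compound ip in 0.5% methocel (4 mL/kg) 30 min before test. After 15 s free drinking of sweetened milk, 0.3 mA shocks were delivered through the spout in alternating 5-s on/off cycles over 5 min; shocks counted.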

Data set [5] addresses GABA-A receptor; anion channel (Rattus norvegicus) (UniProt O09028+P15431+P18506+P18508+P19969+P20236+P23574+P23576+P28471+P28473+P30191+P62813+P63079+P63138+Q91ZM7+Q9ES14). Description: Relative binding to GABA-A central benzodiazepine receptor in the presence and absence of 10e-4 M GABA (GABA shift). The class given is protein-complex assay. The method in brief: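 Rat forebrain membranes incubated in triplicate with 0.4 nM [3H]flunitrazepam and varying ligand concentrations, with or without 0.1 mM GABA, 20 min at 37 °C. Specific binding: total minus binding with 1 μM unlabelled clonazepam. The ratio compares displacement curves obtained without versus with GABA.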

In data set [6] the test system is Mus musculus. Description: Anticonvulsant activity against prevention of tonic extensor seizures in 50% mice in the presence of bicuculline (ip administration); 0.13-0.25. The class given is functional.
For data set [7], the system named is Mus musculus. Description: Anticonvulsant activity against prevention of tonic extensor seizures in 50% mice in the presence of metrazole (ip administration); 0.11-0.28. In kind it is functional.
Data set [8] in a line: Lethal dose analysed in mice when administered intraperitoneally. The class given is toxicity, organism-based. The settings on record: mouse, in vivo, ip. The gist of the method:
as §1

pKi: −log10 of the molar value. A value given as a limit tells only on which side of the number the result lay.

For `CN(C)c1nc2cc(-c3ccccc3)nnc2c2ccccc12`, the pKi (usually the Ki on a negative log10 scale, so that one unit is a factor of ten) in data set [1] was 7.55. Besides, the ED50 in the data set with Mus musculus [2] and in the data set on Mus musculus [3] was over 100 mg/kg each time. For the same compound, in data set [4], the LD50 – broadly, the dose expected to kill half of the subjects tested – was over 600 mg/kg. The minimal effective dose with Rattus norvegicus stood at 10 mg/kg. For the same compound, the GABA ratio in [5] amounted to 1.2.

For `CCN(C)c1nc2cc(-c3ccccc3)nnc2c2ccccc12`, the pKi in data set [1] was 7.19. Further, the ED50 in the data set with Mus musculus [2] and with Mus musculus [3] was over 50 mg/kg each time. For the same compound, the LD50 in [4] worked out at 300 mg/kg. The minimal effective dose with Rattus norvegicus was determined as 10 mg/kg. Moreover, the GABA ratio in data set [5] stood at 1.5.

In turn, `Oc1nc2cc(-c3ccccc3)nnc2c2ccccc12` showed a pKi in [1] of 5.77.

For `COCCN(CCOC)c1nc2cc(-c3ccc(Cl)cc3)nnc2c2ccccc12`, the pKi in [1] is 4.49.

In the case of `CC(O)CN(C)c1nc2cc(-c3ccccc3)nnc2c2ccccc12` (centres undefined), the pKi in [1] is 6.87. Further, the ED50 in the data set on Mus musculus [2] and in the data set on Mus musculus [3] was over 50 mg/kg throughout. In data set [4], this compound displayed an LD50 of 300 mg/kg. For the same compound, the minimal effective dose in the data set with Rattus norvegicus is 30 mg/kg. For the same compound, the GABA ratio in [5] was determined as 1.4.

In turn, `COc1ccc(-c2cc3nc(N4CCCCC4)c4ccccc4c3nn2)cc1` gave a pKi in data set [1] of 6.18. For the same compound, the ED50 in the data set on Mus musculus [2] and in the data set with Mus musculus [3] was over 100 mg/kg each time. This compound displayed an LD50 in data set [4] of over 600 mg/kg. Besides, in the data set with Rattus norvegicus, the minimal effective dose was 10 mg/kg.

Regarding `CN1C(=O)CN=C(c2ccccc2)c2cc(Cl)ccc21` [DIAZEPAM], the ED50 in the data set on Mus musculus [6] was determined as 0.18%; in the data set on Mus musculus [7], 0.2%. Moreover, the minimal effective dose in the data set with Rattus norvegicus came out at 0.5 mg/kg.

Compound `c1ccc(-c2cc3nc(N4CCOCC4)c4ccccc4c3nn2)cc1` gave a pKi in data set [1] of 6.82. Also, the ED50 in the data set on Mus musculus [2] and in the data set on Mus musculus [3] was over 50 mg/kg each time. The same compound registered an LD50 in data set [4] of 200 mg/kg. Also, the minimal effective dose in the data set with Rattus norvegicus is 15 mg/kg. In data set [5], the GABA ratio was found to be 1.4.

In turn, `CN1CCN=C(c2ccccc2)c2cc(Cl)ccc21` [MEDAZEPAM] had a pKi in data set [1] of 6.28. For the same compound, in data set [5], the GABA ratio came out at 1.9.

In data set [1], `Clc1nc2cc(-c3ccccc3)nnc2c2ccccc12` had a negative logarithm of the Ki (pKi) of 5.21.

As for `Cc1nnc2ccc(-c3cccc(C(F)(F)F)c3)nn12` [CI-218872], the pKi in data set [1] is 6.70.

As to `COc1ccc(-c2cc3nc(N4CCCC4)c4ccccc4c3nn2)cc1`, in [1], the pKi was 7.73. Further, the ED50 with Mus musculus [2] and in the data set on Mus musculus [3] was over 100 mg/kg in each case. Moreover, the 50% lethal dose (LD50) in data set [4] is over 600 mg/kg. Moreover, in the data set with Rattus norvegicus, the minimal effective dose worked out at 20 mg/kg.

The compound `CC(C)Oc1nc2cc(-c3ccccc3)nnc2c2ccccc12` showed a pKi in data set [1] of 5.72.

For the compound `COCCN(CCOC)c1nc2cc(-c3ccc(OC)cc3)nnc2c2ccccc12`, the pKi in [1] is 5.93. The ED50 in the data set with Mus musculus [2] and in the data set on Mus musculus [3] was over 100 mg/kg in each case. This compound yielded an LD50 in data set [4] of over 600 mg/kg. Moreover, the minimal effective dose in the data set with Rattus norvegicus was 10 mg/kg. Moreover, the GABA ratio in data set [5] was 2.

`Cc1cc2nc(N3CCCC3)c3ccccc3c2nn1` gave a pKi in data set [1] of 6.61. The ED50 with Mus musculus [2] and in the data set with Mus musculus [3] was over 50 mg/kg throughout. The LD50 in [8] came out at 200 mg/kg. Moreover, the minimal effective dose in the data set on Rattus norvegicus was 20 mg/kg. Also, the GABA ratio in data set [5] amounted to 1.

`c1ccc(-c2cc3nc(N4CCCC4)c4ccccc4c3nn2)cc1` had a pKi in [1] of 7.94. Further, the ED50 in the data set on Mus musculus [2] and in the data set on Mus musculus [3] was over 50 mg/kg throughout. Besides, the LD50 in data set [4] was determined as 300 mg/kg. For the same compound, in the data set with Rattus norvegicus, the minimal effective dose is 5 mg/kg. Moreover, the GABA ratio in data set [5] came to 1.6.

The compound `CN(C)c1nc2cc(-c3ccc(Cl)cc3)nnc2c2ccccc12` gave a pKi in [1] of 5.03.

With `CCOc1nc2cc(-c3ccccc3)nnc2c2ccccc12`, the negative-log Ki (pKi) in [1] was 5.82.

On to `COc1ccc(-c2cc3nc(N4CCOCC4)c4ccccc4c3nn2)cc1`, for which the pKi in data set [1] was 6.40. In addition, the ED50 with Mus musculus [2] and in the data set on Mus musculus [3] was over 100 mg/kg in each case. In data set [4], this compound had an LD50 of over 600 mg/kg. For the same compound, in the data set with Rattus norvegicus, the minimal effective dose came out at 30 mg/kg.

In data set [1], `COc1ccc(-c2cc3nc(N(C)CC(C)O)c4ccccc4c3nn2)cc1` (centres undefined) showed a pKi of 6.66. For the same compound, the ED50 in the data set with Mus musculus [2] and in the data set with Mus musculus [3] was over 100 mg/kg in each case. The compound also showed an LD50 in [4] of over 600 mg/kg. Moreover, in the data set with Rattus norvegicus, the minimal effective dose was 30 mg/kg. Also, in data set [5], the GABA ratio was 1.4.

Consider `COc1ccc(-c2cc3nc(N4CCC4)c4ccccc4c3nn2)cc1`, for which the pKi in data set [1] is 7.16. Further, the ED50 with Mus musculus [2] and in the data set with Mus musculus [3] was over 100 mg/kg in each case. Besides, in data set [4], the LD50 turned out to be 600 mg/kg. In addition, the minimal effective dose in the data set with Rattus norvegicus came to 30 mg/kg.

Turning to `Clc1ccc(-c2cc3nc(N4CCCC4)c4ccccc4c3nn2)cc1`, the pKi in [1] was 5.46.

Consider `c1ccc(-c2cc3ncc4ccccc4c3nn2)cc1`, for which the pKi in data set [1] was 5.40.

Compound `COc1ccc(-c2cc3nc(N(C)C)c4ccccc4c3nn2)cc1` had a pKi in [1] of 7.20. Further, the ED50 in the data set with Mus musculus [2] and in the data set on Mus musculus [3] was over 100 mg/kg throughout. Further, the LD50 in data set [4] is over 600 mg/kg. For the same compound, the minimal effective dose in the data set with Rattus norvegicus was found to be 10 mg/kg. The GABA ratio in data set [5] was 1.7.

In data set [1], `CC(O)CN(C)c1nc2cc(-c3ccc(Cl)cc3)nnc2c2ccccc12` (centres undefined) gave a pKi of 4.75.

These data come from ChEMBL document CHEMBL1123044, “Benzodiazepine receptor binding and anticonflict activity in a series of 3,6-disubstituted pyridazino[4,3-c]isoquinolines devoid of anticonvulsant properties” (J Med Chem, 1985).
